Source: ChEMBL document CHEMBL2380284, “X-ray crystal structures of the Escherichia coli RNA polymerase in complex with benzoxazinorifamycins” (J Med Chem, 2013)

Legend:
[1] = target: DNA-directed RNA polymerase subunit beta (Escherichia coli O127:H6 (strain E2348/69 / EPEC), UniProt B7UPE2, H526Y); assay: Inhibition of rifamycin-resistant Escherichia coli RNA polymerase H526Y mutant after 10 mins by rolling circle transcription assay in presence of DNA nanocircle template NC45
[2] = target: DNA-directed RNA polymerase subunit beta (Escherichia coli O127:H6 (strain E2348/69 / EPEC), UniProt B7UPE2, D516V); assay: Inhibition of rifamycin-resistant Escherichia coli RNA polymerase D516V mutant after 10 mins by rolling circle transcription assay in presence of DNA nanocircle template NC45
[3] = Inhibition of wild type Escherichia coli RNA polymerase after 10 mins by rolling circle transcription assay in presence of DNA nanocircle template NC45
Outline: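 Wild-type core enzyme (10 nM final), Ni-NTA purified, with compound at 1.56-100 or 3.12-200 nM, held 10 min at 37 °C in Tris-HCl pH 8.0 buffer with KCl, MgCl2, Triton X-100, DTT and RNase inhibitor. Transcription on 80 nM NC45 circle was started with NTPs (500 µM each). Each compound run in duplicate; IC50 by nonlinear four-parameter logistic regression.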

[4] = Inhibition of wild type Mycobacterium tuberculosis RNA polymerase after 10 mins by rolling circle transcription assay in presence of DNA nanocircle template NC45

Chain of DNA-directed RNA polymerase subunit beta (Escherichia coli O127:H6 (strain E2348/69 / EPEC), UniProt B7UPE2, H526Y) (B7UPE2 whole entry H526Y): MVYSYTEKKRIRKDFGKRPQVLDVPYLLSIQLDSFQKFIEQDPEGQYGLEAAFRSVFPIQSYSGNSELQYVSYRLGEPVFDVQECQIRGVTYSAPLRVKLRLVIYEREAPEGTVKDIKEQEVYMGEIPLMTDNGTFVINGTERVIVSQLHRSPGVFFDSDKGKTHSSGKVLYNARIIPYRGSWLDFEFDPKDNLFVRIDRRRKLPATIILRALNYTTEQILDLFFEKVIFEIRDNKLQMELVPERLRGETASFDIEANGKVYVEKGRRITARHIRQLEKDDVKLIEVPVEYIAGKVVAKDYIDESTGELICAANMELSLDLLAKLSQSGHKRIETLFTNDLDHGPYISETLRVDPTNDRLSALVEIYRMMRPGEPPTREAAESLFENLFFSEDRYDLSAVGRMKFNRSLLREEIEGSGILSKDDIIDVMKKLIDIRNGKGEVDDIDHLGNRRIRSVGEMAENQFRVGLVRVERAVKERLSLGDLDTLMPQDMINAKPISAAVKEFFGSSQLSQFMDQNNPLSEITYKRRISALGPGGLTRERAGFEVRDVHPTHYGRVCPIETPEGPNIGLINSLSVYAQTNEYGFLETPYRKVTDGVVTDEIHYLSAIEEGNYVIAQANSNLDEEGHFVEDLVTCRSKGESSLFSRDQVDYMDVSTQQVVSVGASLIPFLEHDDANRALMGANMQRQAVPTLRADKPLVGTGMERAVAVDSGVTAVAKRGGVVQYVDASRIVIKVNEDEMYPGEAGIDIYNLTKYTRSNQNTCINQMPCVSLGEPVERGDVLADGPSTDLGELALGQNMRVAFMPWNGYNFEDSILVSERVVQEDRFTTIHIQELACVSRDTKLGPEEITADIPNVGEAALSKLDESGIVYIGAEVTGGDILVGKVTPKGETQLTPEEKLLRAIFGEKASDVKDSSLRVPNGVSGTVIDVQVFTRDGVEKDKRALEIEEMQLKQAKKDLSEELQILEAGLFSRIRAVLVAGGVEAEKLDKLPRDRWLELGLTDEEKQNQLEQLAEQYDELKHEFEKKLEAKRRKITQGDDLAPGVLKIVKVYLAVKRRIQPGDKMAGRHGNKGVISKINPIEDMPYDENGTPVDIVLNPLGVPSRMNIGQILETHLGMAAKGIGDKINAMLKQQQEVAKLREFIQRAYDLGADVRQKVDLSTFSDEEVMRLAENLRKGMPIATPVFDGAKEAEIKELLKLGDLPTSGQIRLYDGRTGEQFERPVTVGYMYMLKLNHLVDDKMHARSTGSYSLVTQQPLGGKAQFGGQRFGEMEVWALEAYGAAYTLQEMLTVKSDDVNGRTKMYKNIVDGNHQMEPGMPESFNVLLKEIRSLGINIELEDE
Chain of DNA-directed RNA polymerase subunit beta (Escherichia coli O127:H6 (strain E2348/69 / EPEC), UniProt B7UPE2, D516V) (B7UPE2 whole entry D516V): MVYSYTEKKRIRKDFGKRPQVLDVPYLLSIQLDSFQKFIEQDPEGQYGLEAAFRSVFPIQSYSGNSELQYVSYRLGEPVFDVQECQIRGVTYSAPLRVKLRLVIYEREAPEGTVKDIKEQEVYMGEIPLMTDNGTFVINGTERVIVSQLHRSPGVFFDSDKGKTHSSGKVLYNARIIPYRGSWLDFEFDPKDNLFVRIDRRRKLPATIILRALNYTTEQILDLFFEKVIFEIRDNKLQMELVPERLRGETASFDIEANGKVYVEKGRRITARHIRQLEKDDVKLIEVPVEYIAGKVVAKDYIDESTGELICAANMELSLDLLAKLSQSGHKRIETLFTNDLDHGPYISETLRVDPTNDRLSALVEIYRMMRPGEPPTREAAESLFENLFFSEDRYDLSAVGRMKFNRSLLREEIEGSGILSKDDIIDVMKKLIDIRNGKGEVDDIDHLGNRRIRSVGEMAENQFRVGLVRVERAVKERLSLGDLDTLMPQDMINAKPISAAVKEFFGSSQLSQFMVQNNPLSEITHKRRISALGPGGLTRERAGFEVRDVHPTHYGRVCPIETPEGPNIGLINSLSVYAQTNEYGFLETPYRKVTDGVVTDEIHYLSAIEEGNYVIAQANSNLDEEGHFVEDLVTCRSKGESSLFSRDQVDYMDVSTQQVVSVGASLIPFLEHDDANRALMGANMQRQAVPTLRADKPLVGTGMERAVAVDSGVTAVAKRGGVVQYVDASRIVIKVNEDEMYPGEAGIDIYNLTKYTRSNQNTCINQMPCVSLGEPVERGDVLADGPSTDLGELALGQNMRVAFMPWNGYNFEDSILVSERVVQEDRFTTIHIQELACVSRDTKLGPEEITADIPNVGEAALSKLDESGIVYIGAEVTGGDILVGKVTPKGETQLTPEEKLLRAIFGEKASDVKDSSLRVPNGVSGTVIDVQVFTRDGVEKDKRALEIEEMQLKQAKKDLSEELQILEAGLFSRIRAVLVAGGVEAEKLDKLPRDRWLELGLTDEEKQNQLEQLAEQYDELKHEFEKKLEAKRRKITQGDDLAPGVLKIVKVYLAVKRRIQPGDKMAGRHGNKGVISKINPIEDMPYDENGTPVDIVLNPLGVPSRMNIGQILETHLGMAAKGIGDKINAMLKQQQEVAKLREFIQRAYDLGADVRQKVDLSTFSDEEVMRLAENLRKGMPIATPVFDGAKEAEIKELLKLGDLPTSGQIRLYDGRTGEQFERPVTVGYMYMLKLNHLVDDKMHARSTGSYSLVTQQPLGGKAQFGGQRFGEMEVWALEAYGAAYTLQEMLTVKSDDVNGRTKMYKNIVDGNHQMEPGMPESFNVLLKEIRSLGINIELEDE

Row | SMILES | IC50 [1] [µM] | IC50 [2] [µM] | IC50 [3] [µM] | IC50 [4] [µM]
1 | CCN(CC)CCOc1cccc2oc3c4c(=O)c5c(O)c(C)c6c(c5c-3nc12)C(=O)[C@@](C)(O/C=C/[C@H](OC)[C@@H](C)[C@@H](OC(C)=O)[C@H](C)[C@H](O)[C@H](C)[C@@H](O)[C@@H](C)/C=C/C=C(/C)C(=O)N4)O6 | 1150 | 35 | 0.057 | 
2 | CO[C@H]1/C=C/O[C@@]2(C)Oc3c(C)c(O)c4c(=O)c(c5oc6cccc(OCCCCN7CCN(CCn8ccnc8)CC7)c6nc-5c4c3C2=O)NC(=O)/C(C)=C\C=C\[C@H](C)[C@H](O)[C@@H](C)[C@@H](O)[C@@H](C)[C@H](OC(C)=O)[C@@H]1C | ≥ 2000 | 2 | 0.024 | 
3 | CO[C@H]1/C=C/O[C@@]2(C)Oc3c(C)c(O)c4c(=O)c(c5oc6cccc(OCCCCN7CCN(C(=O)Cn8ccnc8)CC7)c6nc-5c4c3C2=O)NC(=O)/C(C)=C\C=C\[C@H](C)[C@H](O)[C@@H](C)[C@@H](O)[C@@H](C)[C@H](OC(C)=O)[C@@H]1C | 1580 | 41 | 0.021 | 
4 | CO[C@H]1/C=C/O[C@@]2(C)Oc3c(C)c(O)c4c(=O)c(c5oc6cc(N7CCN(CC(C)C)CC7)cc(O)c6nc-5c4c3C2=O)NC(=O)/C(C)=C\C=C\[C@H](C)[C@H](O)[C@@H](C)[C@@H](O)[C@@H](C)[C@H](OC(C)=O)[C@@H]1C [RIFALAZIL] | 299 | 204 | < 0.01 | 
5 | CO[C@H]1/C=C/O[C@@]2(C)Oc3c(C)c(O)c4c(O)c(c(/C=N/N5CCN(C)CC5)c(O)c4c3C2=O)NC(=O)/C(C)=C\C=C\[C@H](C)[C@H](O)[C@@H](C)[C@@H](O)[C@@H](C)[C@H](OC(C)=O)[C@@H]1C [RIFAMPIN] | 1130 | 233 | 0.012 | 0.017
